Most compounds without a hit are left out; they make up all but 0.79% or so of the library.
bIAP act: increases bovine intestinal alkaline phosphatase activity; 200,000 compounds, 0.17% hits; purified bovine IAP, CDP-star luminescence, 30 min; hits give high values; fold of DMSO-control signal, blank-subtracted; activation factor at 20 µM;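 active = activation factor of 2 or more at 20 µM, a signal rise over negative controls twice the positive control's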
bIAP inh: blocks bovine intestinal alkaline phosphatase activity; purified bovine IAP, CDP-star luminescence, 30 min; inhibition, % at 20 µM; 190,000 tested, under 10 active;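 active = over 50% inhibition of intestinal alkaline phosphatase at 20 µM in the single-dose screen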
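Incubation: 30 min reaction at room temperature / Material: purified bovine intestinal alkaline phosphatase (IAP) enzyme / Input: enzyme at 1/65,000,000 dilution / Dosing: 20 µM single dose / Signal: CDP-star luminescence signal / Reagent: CDP-star chemiluminescent phosphatase substrate, 30 µM final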
mIAP inh: blocks mouse intestinal alkaline phosphatase. purified mouse IAP, CDP-Star luminescence, 30 min. inhibition, % at 10 µM. 330,000 compounds, 0.2% hits;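 active = inhibition of at least 40% at 10 µM in the primary screen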
hIAP block: blocks human intestinal alkaline phosphatase; 330,000 compounds, 0.12% hits; AID 2544; inhibition, % at 10 µM; purified IAP, CDP-Star luminescence, 30 min; P09923;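 active = inhibition reaching a set limit with compound at 10 µM in the primary screen, cut at about 35% in these data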
Target sequence (P09923 whole entry, looked up): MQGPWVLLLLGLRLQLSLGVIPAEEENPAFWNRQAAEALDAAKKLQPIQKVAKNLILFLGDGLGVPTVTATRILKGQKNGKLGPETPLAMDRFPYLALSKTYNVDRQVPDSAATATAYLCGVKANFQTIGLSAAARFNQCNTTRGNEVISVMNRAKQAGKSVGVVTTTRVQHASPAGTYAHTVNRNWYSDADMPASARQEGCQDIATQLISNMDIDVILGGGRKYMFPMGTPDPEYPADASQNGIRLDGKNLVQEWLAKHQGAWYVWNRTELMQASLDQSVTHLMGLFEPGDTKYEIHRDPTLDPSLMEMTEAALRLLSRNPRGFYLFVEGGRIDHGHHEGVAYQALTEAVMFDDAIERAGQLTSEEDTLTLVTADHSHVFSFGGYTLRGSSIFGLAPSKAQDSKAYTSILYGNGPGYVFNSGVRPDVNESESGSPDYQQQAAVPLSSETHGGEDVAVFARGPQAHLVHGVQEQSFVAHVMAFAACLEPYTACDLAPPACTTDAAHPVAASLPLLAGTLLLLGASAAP
hIAP activ: increases human intestinal alkaline phosphatase activity. 330,000 compounds, 0.16% hits. AID 2524. activation factor at 10 µM. purified human IAP, CDP-Star luminescence, 30 min; hits give high values; 1 = vehicle-only enzyme, 0 = enzyme-free background. P09923;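 active = activation factor of the enzyme at least 2-fold when tested at 20 µM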
mIAP activ: mouse IAP activation; muIAP, CDP-Star luminescence, 30 min; hits give high values; 1 = vehicle-only enzyme signal, 0 = enzyme-free wells; activation factor at 10 µM; AID 2805; 330,000 compounds, 0.24% hits;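 active = activation factor of at least 2 at 20 µM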
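Assay system: mouse IAP enzyme; reagent: chemiluminescent substrate CDP-Star; dosing: test compounds delivered from DMSO solution; schedule: 30 min at room temperature; measured by: luminescence from enzymatic CDP-Star hydrolysis; controls: DMSO-only wells and no-enzyme negative control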
Of the large screens only hits and unclear results are named; the others gave an inactive call.

CCCn1c(N)c(N2CCCCC2)c(=O)n(CC(=O)Nc2cccc(S(=O)(=O)N(C)C)c2)c1=O	none (no result: bIAP act, bIAP inh)
O=C(NCCS(=O)(=O)N1CCN(c2cccc(Cl)c2)CC1)c1ccc2c(c1)OCO2	none (no result: bIAP act, bIAP inh)
Cc1ccc(O)c(/C=N/NC(=O)C2=NNC(c3ccccc3)(c3ccccc3)C2)c1	none (no result: mIAP inh, hIAP block, hIAP activ, mIAP activ)
Cc1c(C(=O)Nc2ccccc2[N+](=O)[O-])csc1-c1ccccc1	bIAP act 3.7
COc1ccc(NC(=O)Nc2ccc3c(c2)C(=O)N([C@H](C)CO)C[C@H](C)[C@@H](CN(C)S(=O)(=O)c2ccc(OC)cc2)O3)cc1	mIAP activ 2.55 (no result: bIAP act, bIAP inh)
CN1C(=O)C2(OCC(CO)([N+](=O)[O-])CO2)c2ccccc21 (stereo unspecified)	none (no result: bIAP act, bIAP inh)
COc1ccc(C(C(=O)NC2CCCC2)N(Cc2ccc(C)cc2)C(=O)c2ccn[nH]2)cc1OC (stereo unspecified)	bIAP act 2.7
CN(C)Cc1ccccc1Sc1cccc2ccccc12	bIAP act 2.3 (no result: mIAP inh, hIAP block, hIAP activ, mIAP activ)
Cc1ccc(NC(=S)NCc2ccc(F)cc2)cc1	none (no result: bIAP act, bIAP inh)
CC(C)(C)[C@H]1COC(=O)[C@@H](Cc2ccc(F)cc2)CC/C=C/C[C@@H](CC(=O)N[C@@H](CO)Cc2ccccc2)C(=O)N1	none (no result: bIAP act, bIAP inh)
O=C(/C=C/c1ccco1)NC(=S)Nc1cccc([N+](=O)[O-])c1	mIAP inh 60
Cc1ccc(S(=O)(=O)N(CC(=O)Nc2cccc(N(C)S(C)(=O)=O)c2)c2ccc(Cl)c(Cl)c2)cc1	mIAP activ 2.6
COCCn1c(C)cc(/C=C2/NC(=O)N(c3ccc(Cl)cc3)C2=O)c1C	none
COc1ccc2cc(C(C)C(=O)Nc3cccc(S(=O)(=O)N(C)C)c3)ccc2c1 (stereo unspecified)	none (no result: bIAP act, bIAP inh)
O=C(CSc1nnc(CNC(=O)c2c(F)cccc2F)o1)NCc1ccco1	none (no result: bIAP act, bIAP inh)
O=C(CSc1nc2ncc(Cl)cc2[nH]1)N1CCC(Cc2ccccc2)CC1	none (no result: bIAP act, bIAP inh)
Cc1ccc(C)c(S(=O)(=O)N2CCN(C(=O)[C@H](Cc3ccccc3)NC(=O)c3ccco3)CC2)c1	none (no result: bIAP act, bIAP inh)
O=C(Nc1ccc(Cl)c(Cl)c1)Nc1nc(-c2ccccc2)cs1	mIAP activ 2.1
O=C(NC(=S)Nc1ccccc1N1CCOCC1)c1ccc(-c2cc(Cl)ccc2Cl)o1	bIAP act 3.9
COc1ccc(NC(=O)Nc2ccc3c(c2)N(C)C(=O)CS3)cc1OC	mIAP activ 2.2
Cc1c(C(=O)O)sc2nc3n(c(=O)c12)CCC(C)CC3 (stereo unspecified)	mIAP inh 41
Cc1cccc(NC(=S)NNC(=O)Cc2ccccc2)c1	none
O=C(c1ccc(Cl)cc1)N(Cc1cccs1)C1CCS(=O)(=O)C1 (stereo unspecified)	none
CC(NC(=O)NC1CCCCC1)C(c1cccs1)N1CCN(c2ccccc2)CC1 (stereo unspecified)	mIAP activ 2
O=C(Nc1cccc(Oc2ccc(C(=O)O)c(C(=O)O)c2)c1)c1ccc(-c2ccccc2)cc1	none (no result: bIAP act, bIAP inh)
C[C@@H]1CN([C@@H](C)CO)C(=O)c2cc(NC(=O)Nc3ccc4c(c3)OCO4)ccc2O[C@H]1CN(C)S(=O)(=O)c1ccc(F)cc1	mIAP activ 2.4 (no result: bIAP act, bIAP inh)
COc1ccc(S(=O)(=O)N(C)C[C@H]2Oc3ccc(NC(=O)Nc4ccc(C(F)(F)F)cc4)cc3C(=O)N([C@H](C)CO)C[C@@H]2C)cc1	none (no result: bIAP act, bIAP inh)
CC(=O)c1cc(-c2ccc(F)cc2)n(CCC(=O)Nc2cccc(C)n2)c1C	none
CC[C@H](C)Cc1cn([C@@H](CCCCNC(=O)OC(C)(C)C)C(=O)NCCCCCCCCCCC(=O)N2CCN(C(=O)OC(C)(C)C)CC2)nn1	mIAP activ 2.2 (no result: bIAP act, bIAP inh)
O=C(NC1CCCN(C2Cc3ccccc3C2)C1)c1ccc(F)cc1Cl (stereo unspecified)	none (no result: bIAP act, bIAP inh)
O=C(COC(=O)/C=C/c1ccc([N+](=O)[O-])cc1)NCc1cccs1	none (no result: bIAP act, bIAP inh)
COc1ccc(NC(C)=O)cc1S(=O)(=O)N(C)Cc1c(C)nn(-c2ccccc2)c1C	none (no result: bIAP act, bIAP inh)
CCCC(=O)Nc1ccc(C(=O)N/N=C/c2ccc([N+](=O)[O-])o2)cc1	mIAP inh 40
Cc1c(Cl)ccc2sc(N3CCN(C(=O)C4=COCCO4)CC3)nc12	none (no result: bIAP act, bIAP inh)
COc1ccc(S(=O)(=O)NC2CCCC2)cc1C(N)=O	none (no result: bIAP act, bIAP inh)
CCS(=O)(=O)N1CCC(C(=O)Nc2cccc(F)c2)CC1	none (no result: bIAP act, bIAP inh)
Cc1ccc2c(c1)C1NC(=S)NC(C)(O2)C1C(=O)Nc1ccc(Cl)cc1 (stereo unspecified)	mIAP activ 2
Cc1cc(/C=N/N2CCN(C)CC2)c(C)n1-c1ccc(Cl)cc1	none (no result: bIAP act, bIAP inh)
c1ccc2c3c([nH]c2c1)C(C1CCCCC1)N(Cc1ncc[nH]1)CC3 (stereo unspecified)	bIAP act 2.1
CC(C(=O)NCC1CCCCC1)N1CCN(S(=O)(=O)c2cccs2)CC1 (stereo unspecified)	none (no result: bIAP act, bIAP inh)
CCOC(=O)c1cccnc1SCc1cc(=O)n2ccccc2n1	none
CC(=O)Nc1ccc(NC(=O)N(c2ccccc2)c2ccccc2)cc1	none (no result: bIAP act, bIAP inh)
COc1ccc(C(=O)NNC(=S)NC(=O)C(C)(C)C)cc1	hIAP activ 2.1
CCC(C)c1ccc(C(C)NC(=S)NCc2ccc(F)cc2)cc1 (stereo unspecified)	mIAP activ 2.6 (no result: bIAP act, bIAP inh)
COCC(=O)N1CCC(Oc2ccc(C(=O)N3CCCCC3COC)cc2)CC1 (stereo unspecified)	none (no result: bIAP act, bIAP inh)
COc1ccccc1NC(=S)NC(=O)/C=C/c1ccco1	mIAP inh 42
Cc1nn(-c2ccccc2)c(C)c1/C=C/C(=O)OCC(=O)Nc1ncc(Cl)cc1Cl	bIAP act 10.9
COc1ccccc1NC(=O)N1CCC(NC(=O)C(Cc2ccccc2F)NC(C)=O)CC1 (stereo unspecified)	none (no result: bIAP act, bIAP inh)
COc1ccc(OC)c(C(=O)NC(CC(N)=O)c2ccc(NCc3ccc(F)c(F)c3)c([N+](=O)[O-])c2)c1 (stereo unspecified)	mIAP inh 48 (no result: bIAP act, bIAP inh)
Cc1ccc(NP(=O)(Nc2ccc(C)cc2)Nc2ccc(C)cc2)cc1	mIAP activ 2.5
CC(C)NC(=S)NC(c1ccccc1)(c1ccccc1)c1ccccc1	none (no result: bIAP act, bIAP inh)
O=C(O)c1ccc(NC(=S)NC2CCCCC2)cc1	none
CCc1cccc(CN2CCC(CNC(=O)Nc3ccc(Cl)cc3)CC2)c1	mIAP activ 3.6
COc1ccc(-c2nnn(CC(=O)N(Cc3cccs3)C(C)C(=O)NC3CCCC3)n2)cc1OC (stereo unspecified)	none
O=C(CCC1CCCCC1)Nc1ncn[nH]1	bIAP act 2.3
CCn1c(C)cc(C(=O)CSc2nnc(-c3ccco3)o2)c1C	none (no result: bIAP act, bIAP inh)
CCOc1cc(/C=C2\CCC/C(=C\c3cc(Cl)c(O)c(OCC)c3)C2=O)cc(Cl)c1O	mIAP inh 44 (no result: bIAP inh)
Cc1ccc2cc(C(c3nnnn3Cc3ccccc3)N3CCc4ccccc43)c(=O)[nH]c2c1 (stereo unspecified)	none
COc1cccc(OCC(=O)NNC(=O)c2cccs2)c1	mIAP inh 41
Cc1cccc(NC(=O)Nc2ccc3c(c2)CCC3)c1	mIAP activ 2.88 (no result: bIAP act, bIAP inh)
OC[C@@H]1[C@@H](c2ccc(F)cc2)C(c2cccc(Cl)c2)=NN1c1ccccc1	mIAP activ 2.1 (no result: bIAP act, bIAP inh, hIAP block, hIAP activ)
CCCNc1c(NC(=O)c2cccs2)c(=O)oc2ccccc12	none (no result: bIAP act, bIAP inh)

Screening results from PubChem.
